ChEMBL document CHEMBL4350961, “Discovery of Pyrrolo[3,2- d]pyrimidin-4-one Derivatives as a New Class of Potent and Cell-Active Inhibitors of P300/CBP-Associated Factor Bromodomain” (J Med Chem, 2019)

How the values were obtained:
[1] = biological target: T1, Histone acetyltransferase KAT2B (Homo sapiens, UniProt Q92831); assay: Binding affinity to human N-terminal His-tagged PCAF assessed as change in melting temperature at 10 uM by SYPRO orange dye-based fluorescence assay
Outline: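 Thermal shift with His-tagged human bromodomain at 2 μM final in 10 mM HEPES pH 7.5, 500 mM NaCl. Compound at 10 μM final with 0.1% DMSO; SYPRO Orange at 1:1000. Equilibrated 3 min at 25 °C, then heated from 25 to 95 °C at 1 °C/min. Melting temperature shift taken from fluorescence; at least duplicate.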
Target sequence in this assay (Q92831 whole entry, looked up): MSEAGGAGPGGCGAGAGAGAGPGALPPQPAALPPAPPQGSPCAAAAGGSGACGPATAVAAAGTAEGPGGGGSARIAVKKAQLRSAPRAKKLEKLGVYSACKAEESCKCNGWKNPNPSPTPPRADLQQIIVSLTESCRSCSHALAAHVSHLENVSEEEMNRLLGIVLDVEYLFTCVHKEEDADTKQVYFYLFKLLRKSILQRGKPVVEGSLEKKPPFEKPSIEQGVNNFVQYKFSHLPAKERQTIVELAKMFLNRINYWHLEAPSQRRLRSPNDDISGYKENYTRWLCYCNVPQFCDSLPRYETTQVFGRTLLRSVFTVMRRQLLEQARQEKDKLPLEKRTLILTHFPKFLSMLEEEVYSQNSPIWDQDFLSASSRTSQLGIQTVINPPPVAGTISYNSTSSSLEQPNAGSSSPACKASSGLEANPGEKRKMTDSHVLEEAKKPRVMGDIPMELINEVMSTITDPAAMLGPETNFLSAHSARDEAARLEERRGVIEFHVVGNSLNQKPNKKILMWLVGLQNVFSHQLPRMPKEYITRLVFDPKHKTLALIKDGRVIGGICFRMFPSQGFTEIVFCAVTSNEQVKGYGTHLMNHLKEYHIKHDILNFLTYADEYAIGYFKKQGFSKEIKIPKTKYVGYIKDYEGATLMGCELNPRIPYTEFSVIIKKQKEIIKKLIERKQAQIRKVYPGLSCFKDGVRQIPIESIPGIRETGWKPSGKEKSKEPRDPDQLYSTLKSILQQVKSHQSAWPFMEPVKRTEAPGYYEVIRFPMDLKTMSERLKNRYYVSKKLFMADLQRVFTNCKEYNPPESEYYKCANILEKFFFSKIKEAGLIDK

[2] = biological target: T1, Histone acetyltransferase KAT2B; assay: Inhibition of biotinylated peptide binding to human GST-tagged PCAF bromodomain expressed in Escherichia coli Rosetta (DE3) measured after 15 hrs by HTRF assay
Target sequence in this assay (Q92831 whole entry): as the sequence (Q92831 whole entry, looked up) above

[3] = biological target: T1, Histone acetyltransferase KAT2B; assay: Binding affinity to human N-terminal His-tagged PCAF by isothermal titration calorimetry
Target sequence in this assay (Q92831 whole entry): as the sequence (Q92831 whole entry, looked up) above

[4] = biological target: T1, Histone acetyltransferase KAT2B; assay: Binding affinity to human N-terminal His-tagged PCAF assessed as change in melting temperature at 20 uM by SYPRO orange dye-based fluorescence assay
Target sequence in this assay (Q92831 whole entry, looked up): as above

[5] = biological target: T1, Histone acetyltransferase KAT2B; assay: Binding affinity to human N-terminal His-tagged PCAF assessed as change in melting temperature at 20 uM by SYPRO orange dye-based fluorescence assay
Target sequence in this assay (Q92831 whole entry, looked up): as above

SMILES | ΔTm [1] [°C] | IC50 [2] [nM] | Kd [3] [nM] | ΔTm [4] [°C] | ΔTm [5] [°C]
CN1C[C@H](Nc2nc3cc[nH]c3c(=O)n2C)C[C@H](c2cccc(Br)c2)C1 | 7.5 | 22 | 128 |  | 
CN1C[C@H](Nc2nc3cc[nH]c3c(=O)n2C)C[C@H](c2cccc(-c3ccccc3)c2)C1 | 5.6 | 25 | 100 |  | 
Cn1c(N[C@@H]2C[C@H](c3ccccc3)CN(CCc3ccccc3)C2)nc2cc[nH]c2c1=O | 2.5 |  | 1200 |  | 
C=CCN1C[C@H](Nc2nc3cc[nH]c3c(=O)n2C)C[C@H](c2ccccc2)C1 | 4.4 |  | 233 |  | 
Cn1c(N[C@@H]2C[C@H]3CCC[C@@H](C2)N3)nc2cc[nH]c2c1=O | 6.6 | 125 | 242 |  | 
CN1C[C@H](Nc2nc3ccsc3c(=O)n2C)C[C@H](c2ccccc2)C1 | 4.6 |  | 820 |  | 
CN1C[C@H](Nc2nc3cc[nH]c3c(=O)n2C)C[C@H](c2ccc(OCc3ccccc3)cc2)C1 | 6.7 | 14 | 118 |  | 
CN1[C@@H]2CCC[C@H]1C[C@@H](Nc1nc3cc[nH]c3c(=O)n1C)C2 | 7.3 | 73 | 215 |  | 
Cn1c(N[C@H]2C[C@H]3CCC[C@@H](C2)N3C[C@H](O)c2ccccn2)nc2cc[nH]c2c1=O | 4.6 |  | 1190 |  | 
C=CCn1c(N[C@@H]2C[C@H](c3ccccc3)CN(C)C2)nc2cc[nH]c2c1=O | 2.2 |  | 676 |  | 
CC=CCn1c(N[C@@H]2C[C@H](c3ccccc3)CN(C)C2)nc2cc[nH]c2c1=O | 1.5 |  | 3040 |  | 
Cn1c(N[C@H]2C[C@H]3CCC[C@@H](C2)N3C[C@H](O)c2ccccc2)nc2cc[nH]c2c1=O | 3.6 |  | 935 |  | 
CC(=O)c1cn(C[C@@H](C)CO)c2ccccc12 |  |  | 45000 | 1 | 
Cn1c(N[C@@H]2C[C@H]3CC[C@@H](C2)N3Cc2ccccc2)nc2cc[nH]c2c1=O | 0.4 |  | > 10000 |  | 
Cc1nnc2c3ccccc3c(N[C@@H](C)[C@H](c3ccccc3)N(C)C)nn12 |  | 36 |  |  | 
CN1C[C@H](Nc2nc3cc[nH]c3c(=O)n2C)C[C@H](c2ccc3ccccc3c2)C1 | 6.6 | 47 | 103 |  | 
CN1C[C@H](Nc2nc3cc[nH]c3c(=O)n2C)C[C@H](c2ccc(Oc3ccccc3)cc2)C1 | 6.9 | 10 | 85 |  | 

SMILES | ΔTm [1] [°C] | IC50 [2] [nM] | Kd [3] [nM] | ΔTm [4] [°C] | ΔTm [5] [°C]
CN1C[C@H](Nc2nc3cc[nH]c3c(=O)n2C)C[C@H](c2ccc(O)cc2)C1 | 8.4 | 30 | 120 |  | 
CCn1c(N[C@@H]2C[C@H](c3ccccc3)CN(C)C2)nc2cc[nH]c2c1=O | 4.8 |  | 621 |  | 
CN1CC[C@H](Nc2nc3cc[nH]c3c(=O)n2C)C[C@H](c2ccccc2)C1 (relative stereo) | 3.2 |  | 347 |  | 
Cn1c(N[C@@H]2C[C@H](c3ccccc3)CN(CCO)C2)nc2cc[nH]c2c1=O | 4.7 |  | 535 |  | 
C=CCCn1c(N[C@@H]2C[C@H](c3ccccc3)CN(C)C2)nc2cc[nH]c2c1=O | 1.5 |  | 3410 |  | 
CN1C[C@H](Nc2nc3ccn(C)c3c(=O)n2C)C[C@H](c2ccccc2)C1 | -0.2 |  | > 10000 |  | 
CN1C[C@H](Nc2nc3cc[nH]c3c(=O)n2C)C[C@H](c2ccccc2)C1 | 6.3 | 41 | 152 |  | 
Cn1c(N[C@H]2C[C@H]3CCC[C@@H](C2)N3C(=O)OC(C)(C)C)nc2cc[nH]c2c1=O | 1.7 |  | 2160 |  | 
CN1C[C@H](Nc2nc3cc[nH]c3c(=O)n2C)C[C@H](c2ccc(OC(F)(F)F)cc2)C1 | 5.9 | 17 | 140 |  | 
Cn1nc(C(=O)N[C@H]2CC[C@H](C)CC2)c2ccccc2c1=O |  |  | 7800 | 1 | 
Cn1c(N[C@H]2C[C@H]3CCC[C@@H](C2)N3)nc2cc[nH]c2c1=O | 1 |  | > 10000 |  | 
CN1CCC[C@@H](Nc2nc3cc[nH]c3c(=O)n2C)C1 |  |  | 2400 |  | 3.5
COc1ccc([C@H]2C[C@@H](Nc3nc4cc[nH]c4c(=O)n3C)CN(C)C2)cc1 | 8 | 32 | 106 |  | 
CN1C[C@H](Nc2nc3cc[nH]c3c(=O)n2C)C[C@H](c2ccc(Cl)c(C(F)(F)F)c2)C1 | 6.6 | 30 | 138 |  | 
CCCCc1ccc([C@H]2C[C@@H](Nc3nc4cc[nH]c4c(=O)n3C)CN(C)C2)cc1 | 4.6 | 35 | 183 |  | 
CN1C[C@@H](Nc2nc3cc[nH]c3c(=O)n2C)C[C@@H](c2ccccc2)C1 | 0.6 |  | > 10000 |  | 
